pEC50: −log10 of the molar value.
What was measured:
[1] = tested on: Trypanosoma brucei brucei; test: Effective dose required to inhibit the growth of Trypanosoma brucei; type: functional; details: read-out: ED50 (the source's name)
How it was run: (§1)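 Bloodstream-form strain 427 was grown in HMI-9 with 10% FBS at 37 °C, 5% CO2. Cells were seeded at 1 × 10^4 trypomastigotes/well in triplicate, with serial dilutions from 20 mM DMSO stocks. Growth was read with Alamar Blue at 48 h, pentamidine served as positive control, and ED50 was fitted from the curves.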

[2] = tested on: protein farnesyltransferase (Trypanosoma brucei); test: Inhibition of against Trypanosoma brucei protein farnesyltransferase at 50 nM concentration
[3] = tested on: Trypanosoma brucei rhodesiense; test: Effective dose required to inhibit the growth of Trypanosoma brucei rhodesiense; type: functional; details: read-out: ED50 (the source's name)
How it was run: (§2)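 Bloodstream-form trypomastigotes of strain STIB 900 were grown in HMI-18 with nonessential amino acids, glucose and 15% heat-inactivated FCS at 37 °C, 5% CO2. Compounds were given as serial dilutions, in triplicate, from 1 × 10^4 cells/well. Cultures ran 72 h before Alamar Blue read-out, and ED50 was fitted.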

NIH3T3 = test: Effective dose against murine 3T3 fibroblasts cells; type: functional; details: Mus musculus, read-out: ED50 (the source's name)
How it was run: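 Murine 3T3 fibroblasts were grown in RPMI 1640 with 10% FBS and held 72 h with compound at 37 °C, 5% CO2.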

[4] = tested on: Trypanosoma brucei rhodesiense; test: Dose required to inhibit growth of Trypanosoma brucei rhodesiense; 0.14-0.8 uM; type: functional; details: read-out: ED50 (the source's name); how it was run: as §2
[5] = tested on: Trypanosoma brucei brucei; test: Dose required to inhibit growth of Trypanosoma brucei; 0.5-5 uM; type: functional; details: read-out: ED50; how it was run: as §1
[6] = tested on: protein farnesyltransferase (Trypanosoma brucei); test: Inhibition of Trypanosoma brucei protein farnesyltransferase at 50 nM (0-14%)

SMILES	pEC50 [1]	inhibition [2] [%]	pEC50 [3]	pEC50 [4]	pEC50 [5]	inhibition [6] [%]	pEC50 (NIH3T3)
CCCCCn1cncc1CNc1ccc(C(=O)N[C@@H](CCSC)C(=O)O)c(-c2ccccc2)c1		80.6					
N#Cc1ccc(Cn2cncc2CNc2ccc(C(=O)NCc3ccccc3)c(-c3ccccc3)c2)cc1	5.00	1.2	5.09				< 5.00
CSCC[C@H](NC(=O)c1ccc(NCc2cncn2CC2CCCCC2)cc1-c1ccccc1)C(=O)O		69.8					
CSCC[C@H](NC(=O)c1ccc(CNCc2c[nH]cn2)cc1-c1ccccc1C)C(=O)OC(C)C	8.30	6.2	8.52				5.00
N#CCNC(=O)c1ccc(NCc2cncn2Cc2ccc(C#N)cc2)cc1-c1ccccc1	< 5.00	0	4.35				< 5.00
CSCC[C@H](NC(=O)c1ccc(CNCc2[nH]cnc2C)cc1-c1ccccc1C)C(=O)O	< 5.00	68.5					< 5.00
COC(=O)[C@H](CCSC)NC(=O)c1ccc(CNCc2c[nH]cn2)cc1-c1ccccc1C	7.60	41	8.59				4.60
N#Cc1ccc(Cn2cncc2CNc2ccc(C(=O)Nc3cccc([N+](=O)[O-])c3)c(-c3ccccc3)c2)cc1	< 5.00	9.1	5.52				< 5.00
CSCNC(=O)c1ccc(NCc2cncn2Cc2ccc(C#N)cc2)cc1-c1ccccc1	< 5.00	17.1	5.52				< 5.00
CC(C)NC(=O)c1ccc(NCc2cncn2Cc2ccc(C#N)cc2)cc1-c1ccccc1	< 5.00	8.4	5.28				< 5.00
COC(=O)[C@H](CCSC)NC(=O)c1ccc(NCc2cncn2Cc2ccc(C)cc2)cc1-c1ccccc1				≥ 6.10	≥ 5.30	≤ 14	< 5.00
CSCC[C@H](NC(=O)c1ccc(NCc2cn(CC3CCCCC3)cn2)cc1-c1ccccc1)C(=O)O		12					
CCCCCn1cnc(CNc2ccc(C(=O)N[C@@H](CCSC)C(=O)O)c(-c3ccccc3)c2)c1		11.5					

Second part, led by results:

pEC50 [1]	inhibition [2] [%]	pEC50 [3]	pEC50 [4]	pEC50 [5]	inhibition [6] [%]	SMILES	pEC50 (NIH3T3)
7.00	66.2	8.82				COC(=O)[C@H](CCSC)NC(=O)c1ccc(CN(Cc2c[nH]cn2)Cc2c[nH]cn2)cc1-c1ccccc1C	< 5.00
	4.5					CSCC[C@H](NC(=O)c1ccc(NCc2cn(Cc3ccc(-c4ccccc4)cc3)cn2)cc1-c1ccccc1)C(=O)O	
			≥ 6.10	≥ 5.30	≤ 14	COC(=O)[C@H](CCSC)NC(=O)c1ccc(NCc2cncn2Cc2ccc(C#N)cc2)cc1-c1ccccc1	< 5.00
< 4.60		5.04				CSCC[C@H](NC(=O)c1ccc(NC[C@@H](N)CS)cc1-c1ccccc1)C(=O)O	< 4.60
			≥ 6.10	≥ 5.30	≤ 14	COC(=O)[C@H](CCSC)NC(=O)c1ccc(NCc2cncn2Cc2ccc([N+](=O)[O-])cc2)cc1-c1ccccc1	< 5.00
< 5.00	2.2					N#Cc1ccc(Cn2cncc2CNc2ccc(C(=O)Nc3cccc(C#N)c3)c(-c3ccccc3)c2)cc1	< 5.00
6.30	7	7.00				COC(=O)[C@H](CCSC)NC(=O)c1ccc(CNCc2cncn2Cc2ccc(C#N)cc2)cc1-c1ccccc1C	< 5.00
			≥ 6.10	≥ 5.30	≤ 14	COC(=O)[C@H](CCSC)NC(=O)c1ccc(NCc2cncn2Cc2ccc(Cl)cc2)cc1-c1ccccc1	< 5.00
8.00	10.4	8.30				CCOC(=O)[C@H](CCSC)NC(=O)c1ccc(CNCc2c[nH]cn2)cc1-c1ccccc1C	5.00
			< 6.85	≥ 5.30	14	COC(=O)[C@H](CCSC)NC(=O)c1ccc(NCc2cncn2Cc2ccc(-c3ccccc3)cc2)cc1-c1ccccc1	< 5.00

— ChEMBL document CHEMBL1148384, “Design and synthesis of peptidomimetic protein farnesyltransferase inhibitors as anti-Trypanosoma brucei agents” (J Med Chem, 2004)
